Drawing on ChEMBL document CHEMBL4130351, “Novel pyrazolopyrimidines: Synthesis, in vitro cytotoxic activity and mechanistic investigation” (Eur J Med Chem, 2017), this text covers IC50 for 5 compounds.

SMILES strings stand for the structures. Bounds are passed on as bounds.

One test relates to MCF7. Kind of test: Cytotoxicity against human MCF7 cells assessed as reduction in cell viability after 72 hrs by MTT assay. The test is classed as functional, cell-based. The following applies: MCF7, 72 h. In outline: (§1)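 MCF-7 and HepG2 cells in exponential growth were trypsinized and seeded at 1000–2000 cells/well, then incubated 24 h at 37 °C. Compound exposure was 72 h at 0.1, 10, 100 and 1000 μM. Cells took up 5% MTT for 2 h, and formazan was dissolved in acidified isopropanol for 30 min at room temperature. A570 was read, viability expressed as % of control, and IC50 obtained by curve fitting.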
(In general: Tetrazolium dyes change colour on reduction, which living cells bring about.)

The test system of another test is HepG2. The experiment in a line: Cytotoxicity against human HepG2 cells assessed as reduction in cell viability after 72 hrs by MTT assay. The class given is functional, cell-based. The following applies: HepG2, 72 h. In outline: as §1

With `NC(=O)c1cnn(-c2ccc(S(N)(=O)=O)cc2)c1N`, the IC50 in the test with MCF7 and in the test with HepG2 was over 100 µM in each case.

Consider `COc1ccc(-c2nc3c(cnn3-c3ccc(S(N)(=O)=O)cc3)c(=O)[nH]2)cc1OC`, for which the IC50 with MCF7 and in the test on HepG2 was over 100 µM each time.

For `COc1cccc2c1C(=O)c1c(O)c3c(c(O)c1C2=O)C[C@@](O)(C(=O)CO)C[C@@H]3O[C@H]1C[C@H](N)[C@H](O)[C@H](C)O1` [DOXORUBICIN], the IC50 (as a rule, the concentration needed to halve the response being measured) was determined as 1.02 µM with MCF7 and 0.9 µM in the test on HepG2.

On to `NS(=O)(=O)c1ccc(-n2ncc3c(=O)[nH]c(-c4ccc(Br)cc4)nc32)cc1`, for which the IC50 in the test with MCF7 is 14.5 µM; with HepG2 it was 42.6 µM.

Consider `NS(=O)(=O)c1ccc(-n2ncc3c(=O)[nH]c(-c4ccc(Cl)cc4)nc32)cc1`, for which the concentration for half-maximal inhibition (IC50) is 2.5 µM with MCF7 and 23.9 µM in the test with HepG2.
